The record followed here is article PMC8756568 (ACS Omega, 2021).

One assay relates to Huh-7 cells. Put plainly: cellular uptake in Huh-7 cells. The note with it: n = 3. It counts as cell-based, human. The essentials:
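Huh-7 cells were seeded at 1×10^5 per well in DMEM/10% FBS. Radiolabeled tracer (740 KBq/1 mL medium) was added, with incubation at 37 or 4 °C for 5, 10, 20, 40, 60 and 80 min. Cells were washed three times with cold PBS and lysed in 0.5 M NaOH. Lysate radioactivity was gamma-counted.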

The next assay deals with B16F10 cells. The experiment in a line: cellular internalization in B16F10 cells. Type of assay: cell-based, mouse. The note with it: n = 3.

Take “NODAGA-Ahx-CWRLRWHSPLKGM-OH [[^64Cu]CM-3]”: the “in vitro cellular internalization” value in the assay on Huh-7 cells and in the assay on B16F10 cells was “weaker binding” throughout.
